Nine molecules from ChEMBL document CHEMBL1765068, “Role of the side chain stereochemistry in the α-glucosidase inhibitory activity of kotalanol, a potent natural α-glucosidase inhibitor” (Bioorg Med Chem, 2011) can be followed below.

The target of assay [1] is T1, Sucrase-isomaltase, intestinal (Rattus norvegicus, UniProt P23739). As to the kind of experiment: Inhibition of rat small intestinal sucrase after 30 mins. The procedure, abridged:
(§1)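 Enzyme source was rat small-intestinal brush-border membrane vesicles suspended in 0.1 M maleate buffer, pH 6.0. Substrate solutions were maltose 74 mM (maltase), sucrose 74 mM (sucrase) and isomaltose 7.4 mM (isomaltase). Glucose was measured by glucose oxidase. IC50 was read graphically from % inhibition versus log concentration.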

Assay [2] has as its target T1, Sucrase-isomaltase, intestinal. Nature of the assay: Inhibition of rat small intestinal isomaltase after 30 mins. In outline:
as §1

Assay [3] addresses Lysosomal alpha-glucosidase (Rattus norvegicus) (UniProt Q6P7A9). To be noted: 100 ug/ml.
The target in assay [4] is Sucrase-isomaltase, intestinal (Rattus norvegicus) (UniProt P23739). The conditions noted are these: 100 ug/ml.
Chain of Sucrase-isomaltase, intestinal (Rattus norvegicus) (P23739 1-1013 limits assumed): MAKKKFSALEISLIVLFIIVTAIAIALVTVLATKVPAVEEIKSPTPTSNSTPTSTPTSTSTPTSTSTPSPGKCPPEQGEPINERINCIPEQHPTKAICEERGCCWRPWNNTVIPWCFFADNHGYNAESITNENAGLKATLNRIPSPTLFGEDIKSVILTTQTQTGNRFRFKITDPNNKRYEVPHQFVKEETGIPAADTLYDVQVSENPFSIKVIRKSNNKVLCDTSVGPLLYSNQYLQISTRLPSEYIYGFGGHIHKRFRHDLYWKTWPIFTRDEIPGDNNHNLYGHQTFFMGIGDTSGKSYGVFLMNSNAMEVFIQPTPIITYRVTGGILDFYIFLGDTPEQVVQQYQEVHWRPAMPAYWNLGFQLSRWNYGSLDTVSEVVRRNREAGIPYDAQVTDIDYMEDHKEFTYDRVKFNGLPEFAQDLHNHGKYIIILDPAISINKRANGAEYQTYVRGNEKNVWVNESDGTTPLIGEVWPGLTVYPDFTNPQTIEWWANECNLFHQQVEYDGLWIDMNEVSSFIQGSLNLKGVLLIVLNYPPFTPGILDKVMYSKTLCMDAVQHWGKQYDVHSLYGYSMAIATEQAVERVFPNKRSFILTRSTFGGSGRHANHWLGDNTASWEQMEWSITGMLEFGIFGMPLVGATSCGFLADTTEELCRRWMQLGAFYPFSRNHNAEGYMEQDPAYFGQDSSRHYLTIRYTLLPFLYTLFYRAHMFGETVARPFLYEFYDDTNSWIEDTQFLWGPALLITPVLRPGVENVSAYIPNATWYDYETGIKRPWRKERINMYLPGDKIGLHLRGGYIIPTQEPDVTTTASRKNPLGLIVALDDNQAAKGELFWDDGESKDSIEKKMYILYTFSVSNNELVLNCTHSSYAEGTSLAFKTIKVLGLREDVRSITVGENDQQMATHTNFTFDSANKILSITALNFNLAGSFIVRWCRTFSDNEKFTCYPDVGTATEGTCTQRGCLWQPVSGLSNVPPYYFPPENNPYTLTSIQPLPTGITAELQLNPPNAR
Chain of Sucrase-isomaltase, intestinal (Rattus norvegicus) (P23739 1014-1841 limits assumed): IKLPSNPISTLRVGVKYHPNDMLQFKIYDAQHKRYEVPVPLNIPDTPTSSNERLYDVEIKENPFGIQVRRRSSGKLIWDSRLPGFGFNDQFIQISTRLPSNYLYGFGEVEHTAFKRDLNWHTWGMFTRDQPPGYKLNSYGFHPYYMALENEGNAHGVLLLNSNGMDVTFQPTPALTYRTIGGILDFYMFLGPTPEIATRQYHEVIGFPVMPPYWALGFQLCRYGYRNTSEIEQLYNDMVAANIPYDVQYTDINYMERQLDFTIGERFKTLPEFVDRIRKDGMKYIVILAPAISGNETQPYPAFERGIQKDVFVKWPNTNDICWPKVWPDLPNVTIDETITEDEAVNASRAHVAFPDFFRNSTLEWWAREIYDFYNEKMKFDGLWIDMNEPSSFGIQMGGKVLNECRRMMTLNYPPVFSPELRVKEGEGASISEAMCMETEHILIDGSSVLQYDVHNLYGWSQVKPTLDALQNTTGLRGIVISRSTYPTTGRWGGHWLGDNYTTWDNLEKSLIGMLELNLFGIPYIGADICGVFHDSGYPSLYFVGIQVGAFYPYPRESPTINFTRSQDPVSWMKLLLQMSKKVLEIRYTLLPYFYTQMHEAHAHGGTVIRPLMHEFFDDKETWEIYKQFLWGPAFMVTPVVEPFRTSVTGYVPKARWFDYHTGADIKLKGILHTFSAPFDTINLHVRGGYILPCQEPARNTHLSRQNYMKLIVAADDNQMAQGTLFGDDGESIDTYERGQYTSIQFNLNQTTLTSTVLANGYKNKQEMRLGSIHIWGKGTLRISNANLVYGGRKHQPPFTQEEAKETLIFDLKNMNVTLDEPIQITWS
The nature of assay [5]: Inhibition of rat small intestinal maltase after 30 mins.

A value given as a limit tells only on which side of the number the result lay.

Chain of Lysosomal alpha-glucosidase (Rattus norvegicus) (Q6P7A9 whole entry): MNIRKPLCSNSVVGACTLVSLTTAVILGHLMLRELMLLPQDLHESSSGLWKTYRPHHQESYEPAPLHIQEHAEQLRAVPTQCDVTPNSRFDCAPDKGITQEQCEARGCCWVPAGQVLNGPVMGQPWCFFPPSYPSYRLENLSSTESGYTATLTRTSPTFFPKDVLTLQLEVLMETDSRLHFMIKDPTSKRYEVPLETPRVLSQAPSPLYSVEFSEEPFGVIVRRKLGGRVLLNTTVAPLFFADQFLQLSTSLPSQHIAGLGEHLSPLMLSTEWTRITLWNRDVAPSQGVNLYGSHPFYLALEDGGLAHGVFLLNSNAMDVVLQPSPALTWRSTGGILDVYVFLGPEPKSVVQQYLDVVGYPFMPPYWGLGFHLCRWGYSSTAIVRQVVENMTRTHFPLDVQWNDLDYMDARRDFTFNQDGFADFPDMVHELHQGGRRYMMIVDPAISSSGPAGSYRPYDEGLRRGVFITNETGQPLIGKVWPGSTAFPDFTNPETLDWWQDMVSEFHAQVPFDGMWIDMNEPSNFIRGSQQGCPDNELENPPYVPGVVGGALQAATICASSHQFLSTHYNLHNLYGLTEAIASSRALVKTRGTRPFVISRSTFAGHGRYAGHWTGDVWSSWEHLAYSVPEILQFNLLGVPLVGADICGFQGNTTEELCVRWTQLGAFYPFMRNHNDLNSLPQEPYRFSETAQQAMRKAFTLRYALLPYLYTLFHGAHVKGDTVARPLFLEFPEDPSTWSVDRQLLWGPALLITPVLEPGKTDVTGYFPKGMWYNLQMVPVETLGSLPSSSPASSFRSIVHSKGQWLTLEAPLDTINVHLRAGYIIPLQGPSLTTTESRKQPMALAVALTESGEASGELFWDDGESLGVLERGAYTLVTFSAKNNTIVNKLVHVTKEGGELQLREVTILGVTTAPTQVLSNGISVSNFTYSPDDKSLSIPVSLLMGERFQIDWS
T1 sequence (P23739 1-1013 limits assumed): as the sequence (P23739 1-1013 limits assumed) above
T1 sequence (P23739 1014-1841 limits assumed): as the sequence (P23739 1014-1841 limits assumed) above

In the case of `O=S(=O)([O-])OC[C@H](O)C[S@+]1C[C@@H](O)[C@H](O)[C@H]1CO` [SALAPRINOL], the IC50 in assay [1] came out at 0.29 µM; in assay [2], 2.6 µM.

In the case of `O=S(=O)([O-])O[C@H]([C@@H](O)[C@H](O)[C@@H](O)CO)[C@H](O)C[S+]1C[C@@H](O)[C@H](O)[C@H]1CO` (stereo not given in full), the IC50 in assay [1] was above 236 µM; in assay [2] it was 8.5 µM. Moreover, the inhibition in assay [3] amounted to 32%; in assay [4] it was 28%.

For `O=S(=O)([O-])O[C@@H]([C@H](O)[C@@H](O)CO)[C@H](O)C[S@+]1C[C@@H](O)[C@H](O)[C@H]1CO` [PONKORANOL], the IC50 in assay [1] is above 100 µM.

As to `O=S(=O)([O-])O[C@H]([C@@H](O)[C@@H](O)[C@@H](O)CO)[C@H](O)C[S+]1C[C@@H](O)[C@H](O)[C@H]1CO` (stereo not given in full), the IC50 in assay [1] was determined as 23 µM; in assay [2], 25 µM.

`O=S(=O)([O-])O[C@@H](CO)[C@H](O)C[S@+]1C[C@@H](O)[C@H](O)[C@H]1CO` [SALACINOL] showed an IC50 in assay [5] of 5.2 µM.

Take `O=S(=O)([O-])O[C@H]([C@@H](O)[C@@H](O)[C@H](O)CO)[C@H](O)C[S+]1C[C@@H](O)[C@H](O)[C@H]1CO` (stereo not given in full): the figures for the IC50 in assay [1] and in assay [2] were above 236 µM and 16 µM, respectively. Moreover, the inhibition stood at 25% in assay [3] and 8% in assay [4].

Regarding `OCC(CO)N[C@H]1C[C@](O)(CO)[C@@H](O)[C@H](O)[C@H]1O` [VOGLIBOSE], the IC50 in assay [1] was determined as 1.2 µM.

For the molecule `O=S(=O)([O-])O[C@@H]([C@H](O)[C@H](O)[C@@H](O)CO)[C@H](O)C[S+]1C[C@@H](O)[C@H](O)[C@H]1CO` (stereo not given in full) [KOTALANOL], the IC50 in assay [5] was determined as 7.2 µM.

As for `O=S(=O)([O-])O[C@H]([C@@H](O)[C@H](O)[C@H](O)CO)[C@H](O)C[S+]1C[C@@H](O)[C@H](O)[C@H]1CO` (stereo not given in full), the half-inhibitory concentration (IC50) is above 236 µM in assay [1] and 9 µM in assay [2]. The values for the inhibition in assay [3] and in assay [4] were 45% and 34%, respectively.

In general, IC50 refers to the concentration that gives 50% inhibition. As usually defined, the inhibition is the share of the control response that was lost under treatment. Read a low inhibition as little suppression.
